{"source": "PubChem BioAssay AID624268", "about": "(The Scripps Research Institute Molecular Screening Center, 2012)", "note": "Out of some 360,000 compounds screened, about 1,500 (0.42%) were called active. This is one part of a sample in which actives are shown more often than they occur. Values without a mark were called inactive.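 How the source made its calls: active means inhibition above a per-plate cutoff of the control wells' mean inhibition plus 3 SD (cut at about 5.5% in these data); inactive means the rest.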"}
{"test_system": "methionyl-tRNA synthetase (Trypanosoma brucei brucei)", "assay": "inhibition of trypanosome methionyl-tRNA synthetase – biochemical, luminescence, primary screen (AID 624268);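 further: 0% = DMSO wells median and 100% = median of wells with control inhibitor compound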", "conditions": "purified T. brucei MetRS, ATP depletion, Kinase-Glo luminescence; at 11.9 µM; hits give high values", "procedure,_shortened": "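Assay system: T. brucei methionyl-tRNA synthetase, purified | Medium: HEPES buffer with MgCl2, KCl, DTT, spermine, BSA, pyrophosphatase | Compound: 11.9 µM single point | Incubation: 15 min enzyme-compound preincubation, 2 h reaction, 10 min detection, 25 °C | Measured by: Kinase-Glo luciferase luminescence reporting remaining unconsumed ATP | Measure: % inhibition normalized to control-well medians | Replication: Singlicate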"}
{"smiles": "CCCS(=O)(=O)NC(=O)C1(C)CCCN(C(=O)c2ccnc(Cl)c2)C1", "note": "(stereo not given)", "inhibition": "-0.05%"}
{"smiles": "CCN=c1sc(C(=O)Nc2ccccc2)c(C)n1CC", "inhibition": "0.54%"}
{"smiles": "CCOc1cc(NC(=S)NCCCN(C)C)c(OCC)cc1NC(=O)C1CC1", "inhibition": "-0.32%"}
{"smiles": "N#CCc1c[nH]c2ccc([N+](=O)[O-])cc12", "inhibition": "-0.24%"}
{"smiles": "CCOC(=O)CN(C(=O)CN1CCOCC1)c1ccc(Br)cc1", "inhibition": "-1.11%"}
{"smiles": "CC(=O)C(CC(=O)N1CCCC1)C(=O)Nc1ccc(Cl)cc1", "note": "(stereo not given)", "inhibition": "-0.19%"}
{"smiles": "CCN(CC(=O)Nc1c(F)cccc1F)C(=O)C1CCC1", "inhibition": "-0.09%"}
{"smiles": "CCCCn1c(-c2cccc(C)c2)nc2cc3[nH]c(=O)c(C(C)C)nc3cc21", "inhibition": "-0.06%"}
{"smiles": "C[C@H](O)[C@@H]1C(=O)N2CCc3c([nH]c4ccccc34)[C@@H]2C[C@@H]1N(C)C(=O)Nc1ccc(F)cc1", "inhibition": "1.97%"}
{"smiles": "O=C(Nc1ccc(Cl)cc1)N1CCc2[nH]c3ccccc3c2C1", "inhibition": "64.1% (active)"}
{"smiles": "CCCn1c(SCC(=O)Nc2ccc(C)c(S(=O)(=O)N3CCOCC3)c2)n[nH]c1=O", "inhibition": "-1.6%"}
{"smiles": "NS(=O)(=O)c1ccc(CCNC(=O)Nc2ccc(Cl)cc2)cc1", "inhibition": "26.5% (active)"}
{"smiles": "Cc1ccc2[nH]c(=O)c(CN3CCCCC3)c(-c3ccccc3)c2c1", "inhibition": "2.15%"}
{"smiles": "OC(c1ccc(Cl)c(F)c1)c1ncc(-c2ccccc2Cl)[nH]1", "note": "(stereo not given)", "inhibition": "0.44%"}
{"smiles": "Cc1ccc(NN=C2C(=O)OC(C)(C)OC2=O)c(C)c1", "inhibition": "0.27%"}
{"smiles": "CC(CCN1CCN=C1N(C)C)c1ccccc1", "note": "(stereo not given)", "inhibition": "-0.2%"}
{"smiles": "Cc1ccc(NC(=O)C(C)c2cccc(C(=O)c3ccccc3)c2)cc1", "note": "(stereo not given)", "inhibition": "67.8% (active)"}
{"smiles": "Cc1c(NC(=O)CCC2CCCCC2)cc(C(=O)N2CCOCC2)cc1[N+](=O)[O-]", "inhibition": "-2.05%"}
{"smiles": "CC(C)CCNC(=O)C1CCCN(S(=O)(=O)c2ccc(F)cc2)C1", "note": "(stereo not given)", "inhibition": "-0.46%"}
{"smiles": "Cc1ccc(CC2CC(=O)N(c3ccc4c(c3)OCCO4)C2=O)cc1", "note": "(stereo not given)", "inhibition": "-0.24%"}
{"smiles": "CCOc1ccc(C(C(=O)NC2CCCC2)N(C(=O)c2snc(C(N)=O)c2N)C2CCCC2)cc1", "note": "(stereo not given)", "inhibition": "-0.03%"}
{"smiles": "CN(C(=O)CSc1nnc(-c2c[nH]c3ccccc23)o1)C1CCS(=O)(=O)C1", "note": "(stereo not given)", "inhibition": "8.69% (active)"}
{"smiles": "CCOc1ccccc1C1CC(c2ccc(Cl)cc2)Nc2nc(N)nn21", "note": "(stereo not given)", "inhibition": "0.5%"}
{"smiles": "CN1CCCN(C(=O)C2CCCCC2)CC1", "inhibition": "-0.59%"}
{"smiles": "O=C(O)c1cc2c(cc1NC(=O)c1c(F)cccc1Cl)OCCCO2", "inhibition": "0.17%"}
{"smiles": "COc1ccc(S(=O)(=O)N2CCOC2CNC(=O)C(=O)NCc2ccncc2)cc1C", "note": "(stereo not given)", "inhibition": "-0.16%"}
{"smiles": "CCN1CCN(c2ccc([N+](=O)[O-])cc2C(=O)c2ccc(Cl)cc2)CC1", "inhibition": "-0.26%"}
{"smiles": "CCCCN1CC(C)(C)[C@H](CC(=O)Nc2ccc(Br)cc2)C1=O", "inhibition": "0.54%"}
{"smiles": "COc1cccc(CC2(CO)CCN(Cc3cnc(-c4cccc(C)c4)nc3)CC2)c1", "inhibition": "-0.01%"}
{"smiles": "CC(C)NC(=O)CSc1ccccc1C(=O)NCc1ccc2c(c1)OCO2", "inhibition": "-0.69%"}
{"smiles": "CCOC(=O)c1ccc2[nH]c(C)c(CN3CCN(C)CC3)c(=O)c2c1", "inhibition": "-0.39%"}
{"smiles": "CC(=O)Nc1ccc(NC(=O)[C@@H](NC(=O)c2cccc(C)c2)C(C)C)cc1", "inhibition": "-0.8%"}
{"smiles": "O=C(COc1ccccc1F)NNC(=O)c1ccc(N2CCCCC2)c([N+](=O)[O-])c1", "inhibition": "-0.55%"}
{"smiles": "CC(C)(C)c1ccc(/C=C2\\SC(=O)N=C2N)cc1", "inhibition": "19.9% (active)"}
{"smiles": "Cc1cc(C)cc(OCC(=O)NNC(=O)CCN2C(=O)c3ccccc3C2=O)c1", "inhibition": "0.2%"}
{"smiles": "CCCCN(C)Cc1c(C)[nH]c2ccc(Cl)cc2c1=O", "inhibition": "47% (active)"}
{"smiles": "c1ccc2cc3[nH]c(CN4CCCCC4)nc3cc2c1", "inhibition": "7.35% (active)"}
{"smiles": "Cc1ccc(-c2cc(=O)[nH]c(NCc3ccccc3)n2)cc1", "inhibition": "0.58%"}
{"smiles": "CCN(CC)C(=O)C(=O)c1cn(CC(=O)NCc2ccc3c(c2)OCO3)c2ccccc12", "inhibition": "60.8% (active)"}
{"smiles": "Cc1cc(C(=O)OCC(=O)Nc2ccc(F)c(F)c2)c(C)o1", "inhibition": "0.47%"}
{"smiles": "Cc1nn(Cc2ccccc2)c(C)c1C(=O)NCCCN1CCCC1=O", "inhibition": "-0.02%"}
{"smiles": "O=C1CCCN1CCCNc1ncnc2c1[nH]c1ccccc12", "inhibition": "37.3% (active)"}
{"smiles": "O=c1cnnc(Nc2ccccc2F)[nH]1", "inhibition": "0.6%"}
{"smiles": "O=C(Cc1ccc(S(=O)(=O)N2CCOCC2)s1)NCCC(c1ccccc1)c1ccccc1", "inhibition": "-0.24%"}
{"smiles": "Cc1ccc(C2CC(c3cccc(Br)c3)n3nc(N)nc3N2)cc1", "note": "(stereo not given)", "inhibition": "-0.23%"}
{"smiles": "COc1ccccc1OCC(=O)Nc1c2c(nn1-c1ccc(F)cc1)CS(=O)(=O)C2", "inhibition": "0.18%"}
{"smiles": "O=C(NNC(=O)c1ccc(Cl)cc1Cl)c1cccs1", "inhibition": "-0.62%"}
{"smiles": "COc1ccc(CNC(=O)C(C)NCc2ccccc2Cl)cc1", "note": "(stereo not given)", "inhibition": "-0.92%"}
{"smiles": "CC(C)Oc1ccc(Cc2n[nH]c(=S)n2Cc2ccccc2)cc1Cl", "inhibition": "-0.26%"}
{"smiles": "COc1ccccc1NS(=O)(=O)N(C)C", "inhibition": "-0.33%"}
{"smiles": "CCn1c(SCC(=O)Nc2ccccc2F)nc2c(c1=O)SC(C)C2", "note": "(stereo not given)", "inhibition": "-0.06%"}
{"smiles": "CC(C)CNC(=O)C1CCCN(S(=O)(=O)c2ccc(-n3cnnn3)cc2)C1", "note": "(stereo not given)", "inhibition": "-0.29%"}
{"smiles": "Cc1ccc(C)c(N2C(=O)CS/C2=N\\NC(=O)c2ccccc2Cl)c1", "inhibition": "-0.16%"}
{"smiles": "O=C(Nc1nsc(-c2ccccc2)n1)c1ccncc1", "inhibition": "-1.68%"}
{"smiles": "CCOc1ccc(S(=O)(=O)N2CCCCCC2)c2ccccc12", "inhibition": "-0.75%"}
{"smiles": "COc1ccc(-n2c(SCC(=O)NCc3cccs3)nnc2-c2ccoc2C)cc1", "inhibition": "-0.5%"}
{"smiles": "S=c1[nH]nc(CSCc2ccc(Cl)cc2Cl)n1-c1ccccc1", "inhibition": "6.2% (active)"}
{"smiles": "c1ccc(CCc2ccccn2)cc1", "inhibition": "-0.47%"}
{"smiles": "Oc1[nH]c2ccc(Br)cc2c1N=Nc1nn[nH]n1", "inhibition": "5.61% (active)"}
{"smiles": "CC(C)OCCCNc1ncnc2c1[nH]c1ccc(F)cc12", "inhibition": "85.6% (active)"}
